Active and inactive are the calls of the source. The rule behind the calls is not given here.
Legend:
[1] = tested on: COLO 205; assay: Cytotoxicity against human COLO205 cells after 48 hrs by sulforhodamine B assay; format: functional; conditions: COLO 205, 48 h
In short: (§1)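 SRB growth assay, 48 h continuous exposure. Cells grown in DMEM with 10% FBS and 2 mM L-glutamine, plated at densities set by doubling time, preincubated 24 h at 37 °C, 5% CO2. Four concentrations (0.1, 1, 10, 100 µM) in triplicate wells. TCA fixation, 0.4% SRB staining, absorbance at 540 nm against 690 nm reference. GI50 from time-zero-corrected growth; repeated three times.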

[2] = tested on: ZR-75-1; assay: Cytotoxicity against human ZR-75-1 cells after 48 hrs by sulforhodamine B assay; format: functional; conditions: ZR-75-1, 48 h; in short: as §1
[3] = tested on: A2780; assay: Cytotoxicity against human A2780 cells after 48 hrs by sulforhodamine B assay; format: functional; conditions: A2780, 48 h; in short: as §1
[4] = Cytotoxicity against human Gurav cells after 48 hrs by sulforhodamine B assay; format: functional; in short: as §1
[5] = Cytotoxicity against human DWD cells after 48 hrs by sulforhodamine B assay; format: functional; in short: as §1
[6] = tested on: A549; assay: Cytotoxicity against human A549 cells after 48 hrs by sulforhodamine B assay; format: functional; conditions: A549, 48 h; in short: as §1
[7] = tested on: MCF7; assay: Cytotoxicity against human MCF7 cells after 48 hrs by sulforhodamine B assay; format: functional; conditions: MCF7, 48 h; in short: as §1
[8] = tested on: HOP-62; assay: Cytotoxicity against human HOP62 cells after 48 hrs by sulforhodamine B assay; format: functional; conditions: HOP-62, 48 h; in short: as §1
[9] = tested on: MCF7; assay: Cell cycle arrest in human MCF7 cells assessed as accumulation at G2/M phase at 2 uM after 24 hrs by propidium iodide staining based flow cytometry (reference value: 26.42%); format: functional
[10] = tested on: MCF7; assay: Cell cycle arrest in human MCF7 cells assessed as accumulation at G1 phase at 2 uM after 24 hrs by propidium iodide staining based flow cytometry (reference value: 60.5%); format: functional
[11] = tested on: MCF7; assay: Cell cycle arrest in human MCF7 cells assessed as accumulation at S phase at 2 uM after 24 hrs by propidium iodide staining based flow cytometry (reference value: 6.99%); format: functional
[12] = tested on: MCF7; assay: Cell cycle arrest in human MCF7 cells assessed as accumulation at GO phase at 2 uM after 24 hrs by propidium iodide staining based flow cytometry (reference value: 6.09%); format: functional
[13] = tested on: MCF7; assay: Induction of apoptosis in human MCF7 cells assessed as double-strand DNA breaks at 2 uM after 24 hrs measured as phosphorylation at ser-139 on H2AX protein by immunostaining relative to control; format: functional
In short: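 MCF-7 cells on coverslips treated 24 h at 2 µM, fixed in 4% paraformaldehyde for 20 min at room temperature, blocked with 1% BSA for 60 min. Anti-γ-H2AX (Ser139) antibody at 1:100 for 2 h at room temperature, then FITC-conjugated anti-rabbit secondary for 1 h. Foci-positive cells scored as percentage against DMSO control.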

[14] = tested on: MCF7; assay: Cytotoxicity against human MCF7 cells at 2 to 4 uM after 24 hrs by MTT assay; format: functional, cell-based
In short: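 MCF-7 cells in DMEM with 10% fetal calf serum and penicillin/streptomycin, seeded at 10,000 cells/well and incubated overnight. Treated at 2 and 4 µM for 24 h, then medium replaced with MTT and incubated 2 h at 37 °C. Formazan dissolved in extraction buffer and read at 570 nm.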

[15] = tested on: MCF7; assay: Induction of apoptosis in human MCF7 cells assessed as single-strand DNA break at 2 uM after 24 hrs by comet assay relative to control; format: functional
In short: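 Alkaline comet assay in MCF-7 cells after 24 h at 2 µM. Electrophoresis 20 min at 40 V in 0.5% TBE pH 8, SYBR Green I stain, fluorescence microscopy; percentage of cells with tails scored.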

SMILES	GI50 [1]	GI50 [2]	GI50 [3]	GI50 [4]	GI50 [5]	GI50 [6]	GI50 [7]	GI50 [8]	Activity [9]	Activity [10]	Activity [11]	Activity [12]	Activity [13]	Activity [14]	Activity [15]
COc1cccc2c1C(=O)c1c(O)c3c(c(O)c1C2=O)C[C@@](O)(C(=O)CO)C[C@@H]3O[C@H]1C[C@H](N)[C@H](O)[C@H](C)O1 [DOXORUBICIN]	< 100 nM	110 nM	< 100 nM	< 100 nM	< 100 nM	< 100 nM	130 nM	150 nM	–	–	–	–	–	–	–
COc1ccc(/C=C(/C(=O)N[C@@H]2c3cc4c(cc3[C@@H](c3cc(OC)c(OC)c(OC)c3)[C@H]3C(=O)OC[C@@H]32)OCO4)c2cc(OC)c(OC)c(OC)c2)cc1[N+](=O)[O-]	2700 nM	2200 nM	2500 nM	2600 nM	2900 nM	–	–	2300 nM	–	–	–	–	–	–	–
COc1ccc(/C=C\c2cc(OC)c(OC)c(OC)c2)cc1O [COMBRETASTATIN A4]	–	–	–	–	–	–	–	–	84.41%	2.49%	8.03%	5.07%	50%	–	–
COc1cc([C@@H]2c3cc4c(cc3[C@H](O)[C@H]3COC(=O)[C@H]23)OCO4)cc(OC)c1OC [PODOFILOX]	–	–	–	–	–	–	–	–	86.59%	2.38%	5.13%	5.9%	inactive	inactive	–
COc1cccc(/C=C(/C(=O)N[C@@H]2c3cc4c(cc3[C@@H](c3cc(OC)c(OC)c(OC)c3)[C@H]3C(=O)OC[C@@H]32)OCO4)c2cc(OC)c(OC)c(OC)c2)c1	–	180 nM	< 100 nM	2100 nM	2200 nM	2700 nM	< 100 nM	180 nM	36.35%	52.49%	6.43%	4.83%	–	Active	–
COc1ccc(/C=C(/C(=O)N[C@@H]2c3cc4c(cc3[C@@H](c3cc(OC)c(OC)c(OC)c3)[C@H]3C(=O)OC[C@@H]32)OCO4)c2cc(OC)c(OC)c(OC)c2)cc1	170 nM	2900 nM	2500 nM	2200 nM	2300 nM	–	2900 nM	–	–	–	–	–	–	–	–
COc1cc(/C(=C\c2ccc(O)c([N+](=O)[O-])c2)C(=O)N[C@@H]2c3cc4c(cc3[C@@H](c3cc(OC)c(OC)c(OC)c3)[C@H]3C(=O)OC[C@@H]32)OCO4)cc(OC)c1OC	2000 nM	180 nM	2200 nM	190 nM	< 100 nM	–	2700 nM	190 nM	–	–	–	–	–	–	–
COc1ccc(/C=C(/C(=O)N[C@@H]2c3cc4c(cc3[C@@H](c3cc(OC)c(OC)c(OC)c3)[C@H]3C(=O)OC[C@@H]32)OCO4)c2cc(OC)c(OC)c(OC)c2)cc1F	2400 nM	–	–	–	–	–	2700 nM	–	–	–	–	–	–	–	–
COc1ccccc1/C=C(/C(=O)N[C@@H]1c2cc3c(cc2[C@@H](c2cc(OC)c(OC)c(OC)c2)[C@H]2C(=O)OC[C@@H]21)OCO3)c1ccc([N+](=O)[O-])cc1	–	–	–	–	–	–	–	–	–	–	–	–	–	Active	–
COc1cc([C@@H]2c3cc4c(cc3[C@@H](O[C@@H]3O[C@@H]5CO[C@@H](C)O[C@H]5[C@H](O)[C@H]3O)[C@H]3COC(=O)[C@H]23)OCO4)cc(OC)c1O [ETOPOSIDE]	130 nM	200 nM	1300 nM	500 nM	600 nM	3080 nM	2100 nM	800 nM	62.86%	17.29%	12.31%	7.54%	70%	Active	10%
COc1ccc(F)c(/C=C(/C(=O)N[C@@H]2c3cc4c(cc3[C@@H](c3cc(OC)c(OC)c(OC)c3)[C@H]3C(=O)OC[C@@H]32)OCO4)c2cc(OC)c(OC)c(OC)c2)c1	–	2700 nM	–	2500 nM	–	–	–	–	–	–	–	–	–	–	–
COc1cc(/C(=C\c2cccc([N+](=O)[O-])c2)C(=O)N[C@@H]2c3cc4c(cc3[C@@H](c3cc(OC)c(OC)c(OC)c3)[C@H]3C(=O)OC[C@@H]32)OCO4)cc(OC)c1OC	–	–	2500 nM	2100 nM	< 100 nM	2400 nM	2700 nM	170 nM	–	–	–	–	–	–	–
COc1ccc(/C=C(/C(=O)N[C@@H]2c3cc4c(cc3[C@@H](c3cc(OC)c(OC)c(OC)c3)[C@H]3C(=O)OC[C@@H]32)OCO4)c2cc(OC)c(OC)c(OC)c2)cc1O	–	–	–	–	–	2900 nM	–	2900 nM	–	–	–	–	–	–	–
COc1ccccc1/C(=C\c1ccc([N+](=O)[O-])cc1)C(=O)O	–	–	–	–	–	–	–	–	20.12%	66.28%	10.53%	3.07%	30%	inactive	20%
COc1cc(/C(=C\c2ccc([N+](=O)[O-])cc2)C(=O)N[C@@H]2c3cc4c(cc3[C@@H](c3cc(OC)c(OC)c(OC)c3)[C@H]3C(=O)OC[C@@H]32)OCO4)cc(OC)c1OC	2100 nM	2200 nM	2600 nM	2100 nM	2400 nM	–	–	2700 nM	–	–	–	–	–	–	–
COc1cc(/C(=C\c2ccc(O)cc2)C(=O)N[C@@H]2c3cc4c(cc3[C@@H](c3cc(OC)c(OC)c(OC)c3)[C@H]3C(=O)OC[C@@H]32)OCO4)cc(OC)c1OC	–	2700 nM	–	2700 nM	2700 nM	2300 nM	–	2600 nM	–	–	–	–	–	–	–
COc1cc(/C=C(/C(=O)N[C@@H]2c3cc4c(cc3[C@@H](c3cc(OC)c(OC)c(OC)c3)[C@H]3C(=O)OC[C@@H]32)OCO4)c2cc(OC)c(OC)c(OC)c2)ccc1F	–	2200 nM	–	2400 nM	–	–	–	2500 nM	–	–	–	–	–	–	–
COc1ccc(/C=C(/C(=O)N[C@@H]2c3cc4c(cc3[C@@H](c3cc(OC)c(OC)c(OC)c3)[C@H]3C(=O)OC[C@@H]32)OCO4)c2cc(OC)c(OC)c(OC)c2)c(F)c1	–	2500 nM	2700 nM	180 nM	190 nM	2100 nM	2400 nM	170 nM	–	–	–	–	–	–	–
COc1ccccc1/C=C(/C(=O)N[C@@H]1c2cc3c(cc2[C@@H](c2cc(OC)c(OC)c(OC)c2)[C@H]2C(=O)OC[C@@H]21)OCO3)c1ccccc1[N+](=O)[O-]	–	–	–	–	–	–	–	–	–	–	–	–	–	Active	–
COc1cc(/C=C(/C(=O)N[C@@H]2c3cc4c(cc3[C@@H](c3cc(OC)c(OC)c(OC)c3)[C@H]3C(=O)OC[C@@H]32)OCO4)c2cc(OC)c(OC)c(OC)c2)ccc1O	–	2900 nM	–	–	–	2400 nM	–	2500 nM	–	–	–	–	–	–	–
